Measured values from ChEMBL document CHEMBL1255169, “Synthesis, structure-affinity relationships, and radiolabeling of selective high-affinity 5-HT4 receptor ligands as prospective imaging probes for positron emission tomography” (J Med Chem, 2010).
Active and inactive are the calls of the source. No cut-off for these calls is given here.

What was measured:
[1] = molecular target: Beta-3 adrenergic receptor (Rattus norvegicus, UniProt P26255); assay: Binding affinity to rat adrenergic beta3 receptor
Chain of Beta-3 adrenergic receptor (P26255 whole entry): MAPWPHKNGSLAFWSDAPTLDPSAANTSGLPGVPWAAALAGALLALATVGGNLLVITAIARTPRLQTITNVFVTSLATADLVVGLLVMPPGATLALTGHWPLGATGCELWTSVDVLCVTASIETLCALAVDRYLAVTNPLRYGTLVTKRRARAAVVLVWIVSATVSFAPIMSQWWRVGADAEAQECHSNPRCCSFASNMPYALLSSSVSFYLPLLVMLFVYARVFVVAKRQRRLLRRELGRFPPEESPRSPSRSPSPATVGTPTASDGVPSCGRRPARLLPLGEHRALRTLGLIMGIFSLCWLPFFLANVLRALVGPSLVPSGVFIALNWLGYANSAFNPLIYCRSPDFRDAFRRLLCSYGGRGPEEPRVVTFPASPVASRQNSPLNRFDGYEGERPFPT

[2] = molecular target: Sodium-dependent noradrenaline transporter (Homo sapiens, UniProt P23975); assay: Binding affinity to human NET
Chain of Sodium-dependent noradrenaline transporter (P23975 whole entry): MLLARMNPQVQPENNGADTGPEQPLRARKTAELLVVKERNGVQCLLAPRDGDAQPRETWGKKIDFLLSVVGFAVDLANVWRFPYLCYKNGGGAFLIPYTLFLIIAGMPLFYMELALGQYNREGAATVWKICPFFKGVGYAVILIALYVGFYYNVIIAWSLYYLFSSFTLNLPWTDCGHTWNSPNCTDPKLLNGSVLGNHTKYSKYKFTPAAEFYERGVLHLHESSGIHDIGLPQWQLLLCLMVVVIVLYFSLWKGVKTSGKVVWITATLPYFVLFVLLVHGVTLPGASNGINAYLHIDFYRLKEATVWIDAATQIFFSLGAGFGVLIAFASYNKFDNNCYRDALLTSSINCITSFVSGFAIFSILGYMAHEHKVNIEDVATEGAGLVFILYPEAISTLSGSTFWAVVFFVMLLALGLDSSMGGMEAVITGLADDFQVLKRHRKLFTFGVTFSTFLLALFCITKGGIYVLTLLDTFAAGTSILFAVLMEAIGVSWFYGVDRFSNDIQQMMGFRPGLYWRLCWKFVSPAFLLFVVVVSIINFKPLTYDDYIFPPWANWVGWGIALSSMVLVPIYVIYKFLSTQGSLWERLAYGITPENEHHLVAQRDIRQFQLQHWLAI

[3] = molecular target: T1, 5-hydroxytryptamine receptor 4 (Homo sapiens, UniProt Q13639); assay: Agonist activity at 5HT4 receptor expressed in HEK293/L9 cells by cAMP assay; format: functional, cell-based
T1 sequence (Q13639 whole entry): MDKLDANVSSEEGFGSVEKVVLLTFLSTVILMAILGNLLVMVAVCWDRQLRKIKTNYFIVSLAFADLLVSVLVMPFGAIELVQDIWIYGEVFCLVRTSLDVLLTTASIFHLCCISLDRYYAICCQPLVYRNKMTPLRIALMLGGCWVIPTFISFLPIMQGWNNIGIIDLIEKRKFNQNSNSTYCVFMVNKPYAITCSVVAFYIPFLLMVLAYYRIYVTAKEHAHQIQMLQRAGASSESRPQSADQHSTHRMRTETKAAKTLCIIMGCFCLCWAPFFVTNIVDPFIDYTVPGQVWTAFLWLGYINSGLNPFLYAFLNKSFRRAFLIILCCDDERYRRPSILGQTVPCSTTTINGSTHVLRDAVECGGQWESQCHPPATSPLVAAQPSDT

[4] = Binding affinity to BZP receptor in rat brain; format: tissue-based
[5] = molecular target: Beta-1 adrenergic receptor (Rattus norvegicus, UniProt P18090); assay: Binding affinity to rat adrenergic beta-1 receptor
Chain of Beta-1 adrenergic receptor (P18090 whole entry): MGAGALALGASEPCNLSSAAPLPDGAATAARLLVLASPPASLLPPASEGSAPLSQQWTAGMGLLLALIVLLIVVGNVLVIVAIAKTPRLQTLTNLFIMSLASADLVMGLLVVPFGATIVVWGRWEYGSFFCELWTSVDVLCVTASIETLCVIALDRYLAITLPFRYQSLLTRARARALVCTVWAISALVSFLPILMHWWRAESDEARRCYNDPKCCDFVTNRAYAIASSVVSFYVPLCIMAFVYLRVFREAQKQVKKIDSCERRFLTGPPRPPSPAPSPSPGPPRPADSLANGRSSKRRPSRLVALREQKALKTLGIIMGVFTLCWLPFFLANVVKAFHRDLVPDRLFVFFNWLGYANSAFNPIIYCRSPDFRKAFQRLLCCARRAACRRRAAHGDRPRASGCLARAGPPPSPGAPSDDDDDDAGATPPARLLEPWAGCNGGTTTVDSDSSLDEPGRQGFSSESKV

[6] = molecular target: 5-hydroxytryptamine receptor 1A (Homo sapiens, UniProt P08908); assay: Binding affinity to human 5-HT1A receptor
Chain of 5-hydroxytryptamine receptor 1A (P08908 whole entry): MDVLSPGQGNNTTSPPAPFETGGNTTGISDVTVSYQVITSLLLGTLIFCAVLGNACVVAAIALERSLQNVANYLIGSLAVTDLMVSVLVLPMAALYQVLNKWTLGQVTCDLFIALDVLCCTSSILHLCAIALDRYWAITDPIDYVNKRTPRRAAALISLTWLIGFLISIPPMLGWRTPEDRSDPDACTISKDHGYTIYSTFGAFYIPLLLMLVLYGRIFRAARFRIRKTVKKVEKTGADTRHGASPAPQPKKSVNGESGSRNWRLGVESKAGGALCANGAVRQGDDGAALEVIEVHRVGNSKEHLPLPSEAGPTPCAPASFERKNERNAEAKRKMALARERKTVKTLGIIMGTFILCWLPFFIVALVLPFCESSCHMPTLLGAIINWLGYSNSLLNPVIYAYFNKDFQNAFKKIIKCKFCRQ

[7] = molecular target: 5-hydroxytryptamine receptor 3A (Homo sapiens, UniProt P46098); assay: Binding affinity to human 5-HT3 receptor
[8] = molecular target: Delta-type opioid receptor (Homo sapiens, UniProt P41143); assay: Binding affinity to human delta opioid receptor
[9] = molecular target: T1, 5-hydroxytryptamine receptor 4; assay: Inverse agonist activity at 5HT4 receptor expressed in HEK293/L9 cells by cAMP assay; format: functional, cell-based
[10] = molecular target: Muscarinic acetylcholine receptor M3 (Homo sapiens, UniProt P20309); assay: Binding affinity to human muscarinic M3 receptor
Chain of Muscarinic acetylcholine receptor M3 (P20309 whole entry): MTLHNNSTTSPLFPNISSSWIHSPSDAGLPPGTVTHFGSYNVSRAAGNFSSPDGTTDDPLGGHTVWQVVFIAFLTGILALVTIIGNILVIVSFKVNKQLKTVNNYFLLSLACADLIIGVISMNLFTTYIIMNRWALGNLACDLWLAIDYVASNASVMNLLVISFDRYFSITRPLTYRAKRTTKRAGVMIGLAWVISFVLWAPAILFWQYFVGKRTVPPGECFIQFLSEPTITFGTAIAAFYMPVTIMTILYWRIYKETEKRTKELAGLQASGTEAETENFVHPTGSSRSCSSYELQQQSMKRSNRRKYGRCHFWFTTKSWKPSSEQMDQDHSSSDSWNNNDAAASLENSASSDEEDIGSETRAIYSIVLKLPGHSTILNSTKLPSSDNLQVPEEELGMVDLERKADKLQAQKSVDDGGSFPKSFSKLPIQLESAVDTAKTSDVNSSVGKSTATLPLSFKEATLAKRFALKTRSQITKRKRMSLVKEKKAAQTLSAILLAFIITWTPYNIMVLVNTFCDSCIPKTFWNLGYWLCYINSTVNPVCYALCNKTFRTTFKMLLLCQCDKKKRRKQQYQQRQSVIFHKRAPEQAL

[11] = molecular target: T2, Alpha-1A adrenergic receptor (Homo sapiens, UniProt P35348); assay: Binding affinity to human adrenergic alpha1A receptor
T2 sequence (P35348 whole entry): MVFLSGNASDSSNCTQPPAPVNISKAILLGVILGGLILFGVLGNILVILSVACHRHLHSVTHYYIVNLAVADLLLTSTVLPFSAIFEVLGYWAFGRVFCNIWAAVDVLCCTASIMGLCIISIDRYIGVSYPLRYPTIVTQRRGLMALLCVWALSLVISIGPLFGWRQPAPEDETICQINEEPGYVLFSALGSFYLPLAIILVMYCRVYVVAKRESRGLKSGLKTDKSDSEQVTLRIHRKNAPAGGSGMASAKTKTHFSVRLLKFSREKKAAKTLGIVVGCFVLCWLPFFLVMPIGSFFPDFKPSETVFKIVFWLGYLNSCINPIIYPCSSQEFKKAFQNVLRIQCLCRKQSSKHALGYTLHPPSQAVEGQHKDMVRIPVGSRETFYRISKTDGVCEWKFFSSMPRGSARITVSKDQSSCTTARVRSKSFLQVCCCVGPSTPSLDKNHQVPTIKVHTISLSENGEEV

[12] = molecular target: T3, Alpha-2B adrenergic receptor (Homo sapiens, UniProt P18089); assay: Binding affinity to human adrenergic alpha2B receptor
T3 sequence (P18089 whole entry): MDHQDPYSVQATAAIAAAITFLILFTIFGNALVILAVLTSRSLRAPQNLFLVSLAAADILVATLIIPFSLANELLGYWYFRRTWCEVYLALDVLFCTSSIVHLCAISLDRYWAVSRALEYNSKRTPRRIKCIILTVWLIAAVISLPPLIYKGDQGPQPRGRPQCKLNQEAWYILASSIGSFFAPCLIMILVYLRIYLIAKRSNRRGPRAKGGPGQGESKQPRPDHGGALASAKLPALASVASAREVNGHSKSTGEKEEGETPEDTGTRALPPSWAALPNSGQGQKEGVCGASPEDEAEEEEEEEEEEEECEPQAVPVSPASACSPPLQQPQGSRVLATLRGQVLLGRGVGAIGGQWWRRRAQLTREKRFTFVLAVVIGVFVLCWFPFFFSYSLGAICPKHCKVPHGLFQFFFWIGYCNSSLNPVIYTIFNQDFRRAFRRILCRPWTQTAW
In short: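 Radioligand binding run by the NIMH Psychoactive Drug Screening Program as part of a broad receptor and binding-site panel, which included α1A, α1B, α1D and α2A–C subtypes. Affinity is expressed as Ki.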

[13] = molecular target: Alpha-1D adrenergic receptor (Homo sapiens, UniProt P25100); assay: Binding affinity to human adrenergic Alpha-1D receptor
D(3) dopamine receptor = D(3) dopamine receptor (Rattus norvegicus, UniProt P19020); assay: Binding affinity to rat dopamine D3 receptor
Chain of D(3) dopamine receptor (P19020 whole entry): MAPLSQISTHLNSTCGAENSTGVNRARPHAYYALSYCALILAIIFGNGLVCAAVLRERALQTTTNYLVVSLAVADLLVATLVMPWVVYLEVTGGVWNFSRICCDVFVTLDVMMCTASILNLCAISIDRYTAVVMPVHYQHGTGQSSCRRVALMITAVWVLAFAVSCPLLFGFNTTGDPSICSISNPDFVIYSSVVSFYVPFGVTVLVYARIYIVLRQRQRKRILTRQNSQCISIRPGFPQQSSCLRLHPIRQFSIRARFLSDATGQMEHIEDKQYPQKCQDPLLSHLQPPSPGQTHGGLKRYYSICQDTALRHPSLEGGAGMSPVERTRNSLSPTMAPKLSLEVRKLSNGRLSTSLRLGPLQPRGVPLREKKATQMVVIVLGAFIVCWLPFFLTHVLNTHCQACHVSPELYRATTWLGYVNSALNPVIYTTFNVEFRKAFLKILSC

[14] = molecular target: Sodium-dependent dopamine transporter (Homo sapiens, UniProt Q01959); assay: Binding affinity to human DAT
Histamine H3 receptor = Histamine H3 receptor (Cavia porcellus, UniProt Q9JI35); assay: Binding affinity to guinea pig histamine H3 receptor
[15] = molecular target: Sodium-dependent serotonin transporter (Homo sapiens, UniProt P31645); assay: Binding affinity to human SERT
Chain of Sodium-dependent serotonin transporter (P31645 whole entry): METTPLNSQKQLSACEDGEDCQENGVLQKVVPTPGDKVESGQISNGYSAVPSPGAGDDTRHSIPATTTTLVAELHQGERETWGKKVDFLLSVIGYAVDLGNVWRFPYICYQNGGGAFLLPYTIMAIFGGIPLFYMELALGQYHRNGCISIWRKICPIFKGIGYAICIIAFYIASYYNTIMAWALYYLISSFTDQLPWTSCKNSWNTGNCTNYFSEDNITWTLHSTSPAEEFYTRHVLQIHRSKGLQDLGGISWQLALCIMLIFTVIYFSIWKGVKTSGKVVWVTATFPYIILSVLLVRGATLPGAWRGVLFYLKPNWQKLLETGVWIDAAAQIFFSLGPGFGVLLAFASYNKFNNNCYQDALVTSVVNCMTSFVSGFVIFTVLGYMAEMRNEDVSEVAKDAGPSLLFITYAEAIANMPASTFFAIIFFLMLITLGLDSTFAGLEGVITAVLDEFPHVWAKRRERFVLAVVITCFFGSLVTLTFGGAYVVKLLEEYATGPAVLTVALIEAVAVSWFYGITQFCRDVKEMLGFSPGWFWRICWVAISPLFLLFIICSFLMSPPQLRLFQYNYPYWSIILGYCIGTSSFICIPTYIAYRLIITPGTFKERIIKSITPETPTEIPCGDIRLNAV

[16] = molecular target: Muscarinic acetylcholine receptor M2 (Homo sapiens, UniProt P08172); assay: Binding affinity to human muscarinic M2 receptor
Chain of Muscarinic acetylcholine receptor M2 (P08172 whole entry): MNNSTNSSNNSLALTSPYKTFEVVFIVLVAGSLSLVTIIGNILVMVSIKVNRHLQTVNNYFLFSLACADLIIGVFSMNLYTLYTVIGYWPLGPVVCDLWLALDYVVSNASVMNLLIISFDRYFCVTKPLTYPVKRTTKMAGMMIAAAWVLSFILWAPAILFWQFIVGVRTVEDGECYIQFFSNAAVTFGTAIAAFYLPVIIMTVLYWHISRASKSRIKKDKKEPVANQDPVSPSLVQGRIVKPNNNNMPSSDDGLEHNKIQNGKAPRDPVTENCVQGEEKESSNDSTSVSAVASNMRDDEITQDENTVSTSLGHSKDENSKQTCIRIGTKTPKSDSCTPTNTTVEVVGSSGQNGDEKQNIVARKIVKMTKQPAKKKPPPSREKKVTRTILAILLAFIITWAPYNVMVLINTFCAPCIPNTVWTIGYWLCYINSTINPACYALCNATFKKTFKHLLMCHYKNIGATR

[17] = molecular target: 5-hydroxytryptamine receptor 7 (Homo sapiens, UniProt P34969); assay: Binding affinity to human 5-HT7 receptor
Histamine H2 receptor = Histamine H2 receptor (Cavia porcellus, UniProt P47747); assay: Binding affinity to guinea pig histamine H2 receptor
Histamine H4 receptor = Histamine H4 receptor (Cavia porcellus, UniProt Q91ZY3); assay: Binding affinity to guinea pig histamine H4 receptor
[18] = molecular target: Kappa-type opioid receptor (Homo sapiens, UniProt P41145); assay: Binding affinity to human kappa opioid receptor
Chain of Kappa-type opioid receptor (P41145 whole entry): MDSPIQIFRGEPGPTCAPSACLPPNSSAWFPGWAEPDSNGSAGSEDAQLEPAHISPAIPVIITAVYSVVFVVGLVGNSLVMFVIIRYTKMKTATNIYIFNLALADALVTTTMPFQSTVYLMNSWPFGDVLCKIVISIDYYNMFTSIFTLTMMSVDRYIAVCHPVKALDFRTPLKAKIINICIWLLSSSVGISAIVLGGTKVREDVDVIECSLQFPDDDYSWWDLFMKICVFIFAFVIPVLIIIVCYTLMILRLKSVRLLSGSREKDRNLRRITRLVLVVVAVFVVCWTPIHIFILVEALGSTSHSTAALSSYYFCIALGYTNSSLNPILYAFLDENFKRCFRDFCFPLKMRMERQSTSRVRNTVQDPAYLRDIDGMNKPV

[19] = molecular target: Muscarinic acetylcholine receptor M5 (Homo sapiens, UniProt P08912); assay: Binding affinity to human muscarinic M5 receptor
[20] = molecular target: 5-hydroxytryptamine receptor 1E (Homo sapiens, UniProt P28566); assay: Binding affinity to human 5-HT1E receptor
[21] = molecular target: T1, 5-hydroxytryptamine receptor 4; assay: Antagonist activity at 5HT4 receptor expressed in HEK293/L9 cells by cAMP assay; format: functional, cell-based

SMILES | Ki [1] | Ki [2] | Ki [4] | Ki [5] | Ki [6] | Ki [7] | Ki [8] | Ki [10] | Ki [11] | Ki [12] | Ki [13] | Ki (D(3) dopamine receptor) | Ki [14] | Ki (Histamine H3 receptor) | Ki [15] | Ki [16] | Ki [17] | Ki (Histamine H2 receptor) | Ki (Histamine H4 receptor) | Ki [18] | other results
CCCCN1CCC(COC(=O)c2cc(Cl)c(NC)c3c2OCCO3)CC1 | > 10 µM | 3.23 µM | > 10 µM | > 10 µM | 0.3 µM | 1.07 µM | > 10 µM | 0.823 µM | 0.522 µM | 0.671 µM | 2.28 µM | 0.336 µM | 2.02 µM | > 10 µM | 9.01 µM | 0.433 µM | 5.7 µM | > 10 µM | > 10 µM | > 10 µM | EC50 [3]: 0.0141 µM; Efficacy [9]: Active; Ki [19]: 0.972 µM
CCCCN1CCC(COC(=O)c2ccc(N)c(OC)c2)CC1 | > 10 µM | > 10 µM | > 10 µM | 4.41 µM | > 10 µM | 3.51 µM | > 10 µM | 1.1 µM | > 10 µM | > 10 µM | > 10 µM | 6.27 µM | > 10 µM | 1.65 µM | > 10 µM | > 10 µM | > 10 µM | > 10 µM | > 10 µM | > 10 µM | Ki [20]: > 10 µM; Efficacy [21]: Active; Ki [19]: 4.06 µM
